Format in all cases: functional
The test system of one assay is Talaromyces marneffei. The assay can be described thus: Antifungal activity against recultured Penicillium marneffei after 3 to 4 days by serial plate dilution method. Particulars: for MIC: Talaromyces marneffei. In short, it runs like this:
(§1)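 Sabouraud agar made from peptone, glucose and agar in water, pH 5.7. Fungal spores suspended in normal saline and used to lawn the plates, which were dried 1 h at 37 °C. Wells punched and compounds added in DMSO, with a DMSO solvent control. Triplicate plates held at 37 °C for 3–4 days. Read-out is inhibition zone diameter.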

The next assay concerns Pseudomonas aeruginosa. The assay can be described thus: Antibacterial activity against Pseudomonas aeruginosa ATCC 27853 after 3 to 4 days by serial plate dilution method. The conditions noted are these: for MIC: Pseudomonas aeruginosa, ATCC 27853. The method, boiled down: (§2)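 Serial dilutions in Mueller-Hinton broth in tubes, pH adjusted to 5.0 with phosphate buffer. Inoculated with a standardized bacterial suspension and incubated 16–18 h at 37 °C. MIC is the lowest concentration with no visible growth, tested over 6.25–100 µg/mL. Zones come from an agar well diffusion assay: compounds in DMSO are added to wells in seeded agar, DMSO control, triplicate plates, 37 °C for 3–4 days, inhibition zone diameter in mm.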

For the next assay, the system named is Streptococcus pyogenes. As to the kind of experiment: Antibacterial activity against Streptococcus pyogenes after 3 to 4 days by serial plate dilution method. The conditions noted are these: for MIC: Streptococcus pyogenes. In short, it runs like this: as §2
In the next assay the test system is Staphylococcus aureus. As to the kind of experiment: Antibacterial activity against Staphylococcus aureus ATTC 25923 after 3 to 4 days by serial plate dilution method. The conditions noted are these: for MIC: Staphylococcus aureus, ATTC 25923. The method, boiled down:
as §2

The test system of a further assay is Klebsiella pneumoniae. As to the kind of experiment: Antibacterial activity against recultured Klebsiella pneumoniae after 3 to 4 days by serial plate dilution method. The conditions noted are these: for MIC: Klebsiella pneumoniae. In short, it runs like this: as §2
A further assay concerns Aspergillus flavus. As to the kind of experiment: Antifungal activity against Aspergillus flavus NCIM 524 after 3 to 4 days by serial plate dilution method. Particulars: for MIC: Aspergillus flavus, NCIM 524. In short, it runs like this: as §1
The subject of the next assay is Escherichia coli. As to the kind of experiment: Antibacterial activity against Escherichia coli ATTC 25922 after 3 to 4 days by serial plate dilution method. Particulars: for MIC: Escherichia coli, ATTC 25922. The method, boiled down:
as §2

The next assay deals with Aspergillus fumigatus. As to the kind of experiment: Antifungal activity against Aspergillus fumigatus NCIM 902 after 3 to 4 days by serial plate dilution method. The conditions noted are these: for MIC: Aspergillus fumigatus, NCIM 902. In short, it runs like this: as §1
Another assay relates to Candida albicans. The assay can be described thus: Antifungal activity against Candida albicans after 3 to 4 days by serial plate dilution method. The conditions noted are these: for MIC: Candida albicans. In short, it runs like this: as §1
The test system of assay [1] is Trichophyton mentagrophytes. The assay can be described thus: Antifungal activity against recultured Trichophyton mentagrophytes after 3 to 4 days by serial plate dilution method. The conditions noted are these: for MIC: Trichophyton mentagrophytes. The method, boiled down: as §1

This is an account of results in ChEMBL document CHEMBL1240415, “Design, synthesis and antimicrobial activities of some new quinoline derivatives carrying 1,2,3-triazole moiety” (2010).

≈ marks a conversion by molar mass, not a printed value.

One may read the MIC as the smallest concentration in the dilution series that meets the test's criterion for growth inhibition. A low value points to a more susceptible organism.

In the case of `COc1ccc2nc(C)cc(-n3cc(CN4CCN(c5ccc(F)cc5)CC4)nn3)c2c1`, the “diameter of the inhibition zone (DIZ)” value in the assay with Talaromyces marneffei is recorded as 12 mm; with Pseudomonas aeruginosa it was 10 mm; in the assay on Streptococcus pyogenes, <10 mm; in the assay with Staphylococcus aureus, 11 mm; in the assay on Klebsiella pneumoniae, 12 mm; with Aspergillus flavus, 10 mm. In addition, the “diameter of the inhibition zone (DIZ)” value in the assay with Escherichia coli was found to be 12 mm; in the assay with Aspergillus fumigatus, 14 mm; with Candida albicans, 12 mm; in [1], 10 mm. Moreover, the MIC in the assay with Talaromyces marneffei worked out at 6.25 µg/mL (≈ 14.5 µM); with Pseudomonas aeruginosa it was 6.25 µg/mL (≈ 14.5 µM); in the assay on Streptococcus pyogenes, 12.5 µg/mL (≈ 28.9 µM); in the assay with Staphylococcus aureus, 12.5 µg/mL (≈ 28.9 µM); against Klebsiella pneumoniae it was 6.25 µg/mL (≈ 14.5 µM); in the assay on Aspergillus flavus, 12.5 µg/mL (≈ 28.9 µM). Moreover, the MIC (in the assay on Escherichia coli; with Aspergillus fumigatus; in the assay on Candida albicans; in [1]) was 6.25 µg/mL (≈ 14.5 µM) each time.
Regarding `COc1ccc(N2CCN(Cc3cn(-c4cc(C)nc5ccc(OC)cc45)nn3)CC2)cc1`, the “diameter of the inhibition zone (DIZ)” value came to 18 mm in the assay on Talaromyces marneffei; 14 mm with Pseudomonas aeruginosa; 14 mm with Streptococcus pyogenes; 16 mm in the assay on Staphylococcus aureus; 16 mm with Klebsiella pneumoniae; 14 mm with Aspergillus flavus. The “diameter of the inhibition zone (DIZ)” value is recorded as 20 mm with Escherichia coli, 16 mm in the assay with Aspergillus fumigatus, 14 mm with Candida albicans and 16 mm in assay [1]. The MIC in the assay with Talaromyces marneffei, against Pseudomonas aeruginosa, in the assay on Streptococcus pyogenes, with Staphylococcus aureus, against Klebsiella pneumoniae and against Aspergillus flavus was 6.25 µg/mL (≈ 14.1 µM) each time. The MIC (in the assay on Escherichia coli; in the assay on Aspergillus fumigatus; in the assay with Candida albicans; in [1]) was 6.25 µg/mL (≈ 14.1 µM) throughout.
As for `COc1ccc2nc(C)cc(-n3cc(CN4CCN(c5ccc(C)cc5)CC4)nn3)c2c1`, the “diameter of the inhibition zone (DIZ)” value with Talaromyces marneffei was <10 mm; with Pseudomonas aeruginosa, <10 mm; in the assay on Streptococcus pyogenes, <10 mm; in the assay with Staphylococcus aureus, <10 mm; in the assay on Klebsiella pneumoniae, <10 mm; with Aspergillus flavus, 12 mm. Also, the “diameter of the inhibition zone (DIZ)” value was <10 mm in the assay with Escherichia coli, 10 mm with Aspergillus fumigatus, 12 mm in the assay with Candida albicans and 12 mm in [1]. Further, the MIC in the assay with Talaromyces marneffei came to 25 µg/mL (≈ 58.3 µM); with Pseudomonas aeruginosa it was 50 µg/mL (≈ 117 µM); against Streptococcus pyogenes, 50 µg/mL (≈ 117 µM); against Staphylococcus aureus, 50 µg/mL (≈ 117 µM); with Klebsiella pneumoniae, 50 µg/mL (≈ 117 µM); against Aspergillus flavus, 12.5 µg/mL (≈ 29.2 µM). Also, the MIC against Escherichia coli is 50 µg/mL (≈ 117 µM); in the assay with Aspergillus fumigatus it was 12.5 µg/mL (≈ 29.2 µM); with Candida albicans it was 12.5 µg/mL (≈ 29.2 µM); in assay [1], 12.5 µg/mL (≈ 29.2 µM).
As for `COc1ccc(N2CCN(Cc3cn(-c4cc(C)nc5ccc(OC)cc45)nn3)CC2)c(C)c1`, the “diameter of the inhibition zone (DIZ)” value in the assay with Talaromyces marneffei is 14 mm; in the assay on Pseudomonas aeruginosa, 10 mm; in the assay on Streptococcus pyogenes it was 16 mm; with Staphylococcus aureus, 14 mm; in the assay with Klebsiella pneumoniae it was 16 mm; with Aspergillus flavus, 14 mm. The “diameter of the inhibition zone (DIZ)” value is on record as 14 mm in the assay on Escherichia coli, 16 mm with Aspergillus fumigatus, 10 mm in the assay with Candida albicans and 14 mm in assay [1]. Besides, the MIC amounted to 6.25 µg/mL (≈ 13.6 µM) with Talaromyces marneffei; 12.5 µg/mL (≈ 27.3 µM) in the assay on Pseudomonas aeruginosa; 6.25 µg/mL (≈ 13.6 µM) with Streptococcus pyogenes; 12.5 µg/mL (≈ 27.3 µM) with Staphylococcus aureus; 6.25 µg/mL (≈ 13.6 µM) in the assay on Klebsiella pneumoniae; 6.25 µg/mL (≈ 13.6 µM) with Aspergillus flavus. The MIC against Escherichia coli is 12.5 µg/mL (≈ 27.3 µM); in the assay with Aspergillus fumigatus, 6.25 µg/mL (≈ 13.6 µM); in the assay with Candida albicans, 6.25 µg/mL (≈ 13.6 µM); in assay [1] it was 6.25 µg/mL (≈ 13.6 µM).
Regarding `COc1ccc2nc(C)cc(-n3cc(CN(C)CCN(C)C)nn3)c2c1`, the “diameter of the inhibition zone (DIZ)” value worked out at 16 mm in the assay with Talaromyces marneffei; 14 mm with Pseudomonas aeruginosa; 16 mm in the assay with Streptococcus pyogenes; 14 mm in the assay on Staphylococcus aureus; 14 mm with Klebsiella pneumoniae; 16 mm in the assay on Aspergillus flavus. Also, the “diameter of the inhibition zone (DIZ)” value amounted to 14 mm in the assay on Escherichia coli, 14 mm with Aspergillus fumigatus, 12 mm with Candida albicans and 14 mm in [1]. Further, the MIC against Talaromyces marneffei, against Pseudomonas aeruginosa, with Streptococcus pyogenes, against Staphylococcus aureus, in the assay on Klebsiella pneumoniae and in the assay on Aspergillus flavus was 6.25 µg/mL (≈ 17.6 µM) throughout. The MIC (against Escherichia coli; in the assay on Aspergillus fumigatus; against Candida albicans; in assay [1]) was 6.25 µg/mL (≈ 17.6 µM) each time.
Regarding `COc1ccc2nc(C)cc(-n3cc(CNCCCN(C)C)nn3)c2c1`, the “diameter of the inhibition zone (DIZ)” value came to 14 mm in the assay with Talaromyces marneffei; 12 mm with Pseudomonas aeruginosa; 14 mm in the assay on Streptococcus pyogenes; 14 mm in the assay with Staphylococcus aureus; 12 mm in the assay on Klebsiella pneumoniae; 14 mm with Aspergillus flavus. In addition, the “diameter of the inhibition zone (DIZ)” value stood at 10 mm in the assay on Escherichia coli, 16 mm in the assay on Aspergillus fumigatus, 14 mm in the assay on Candida albicans and 12 mm in assay [1]. The MIC in the assay on Talaromyces marneffei, in the assay on Pseudomonas aeruginosa, in the assay with Streptococcus pyogenes, in the assay with Staphylococcus aureus, with Klebsiella pneumoniae and in the assay on Aspergillus flavus was 6.25 µg/mL (≈ 17.6 µM) in each case. The MIC (against Escherichia coli; against Aspergillus fumigatus; in the assay with Candida albicans; in assay [1]) was 6.25 µg/mL (≈ 17.6 µM) each time.
Take `COc1ccc2nc(C)cc(-n3cc(CNC4CCCCC4)nn3)c2c1`: the “diameter of the inhibition zone (DIZ)” value was 10 mm with Talaromyces marneffei; 11 mm with Pseudomonas aeruginosa; 12 mm in the assay with Streptococcus pyogenes; <10 mm in the assay with Staphylococcus aureus; 10 mm with Klebsiella pneumoniae; 12 mm in the assay with Aspergillus flavus. In addition, the “diameter of the inhibition zone (DIZ)” value in the assay with Escherichia coli is 10 mm; with Aspergillus fumigatus, <10 mm; in the assay with Candida albicans, 11 mm; in [1], <10 mm. Also, the MIC with Talaromyces marneffei amounted to 12.5 µg/mL (≈ 35.6 µM); in the assay on Pseudomonas aeruginosa it was 12.5 µg/mL (≈ 35.6 µM); with Streptococcus pyogenes, 12.5 µg/mL (≈ 35.6 µM); in the assay on Staphylococcus aureus it was 25 µg/mL (≈ 71.1 µM); in the assay with Klebsiella pneumoniae, 12.5 µg/mL (≈ 35.6 µM); with Aspergillus flavus, 12.5 µg/mL (≈ 35.6 µM). The MIC in the assay on Escherichia coli came to 12.5 µg/mL (≈ 35.6 µM); against Aspergillus fumigatus, 25 µg/mL (≈ 71.1 µM); against Candida albicans, 12.5 µg/mL (≈ 35.6 µM); in assay [1] it was 25 µg/mL (≈ 71.1 µM).
